Reference: ChEMBL document CHEMBL4325893, “Synthesis and antibacterial profiles of targeted triclosan derivatives” (2019)
Values after ≈ are worked out from the molar mass of the structure shown.

What was measured:
[1] = test system: Escherichia coli; assay: Antibacterial activity against Escherichia coli OCC 122 after 18 hrs; assay type: functional; details: OCC 122, 18 h
Summary of the method: (§1)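 Broth microdilution in Nutrient Broth No. 2; stocks in ethanol diluted to 0.01–128 µg/ml (triclosan) or 0.25–256 µg/ml (glycosides). Overnight 37 °C NB2 cultures diluted 1 in 10^4 in saline and added to the dilutions. Incubation at 37 °C with agitation, OD read every 15 min; MIC is the lowest concentration preventing any OD rise after 18 h.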

[2] = Antibacterial activity against Salmonella enterica subspecies enterica serotype Pullorum OCC 273 after 18 hrs; assay type: functional, Salmonella enterica subsp. enterica serovar Pullorum; details: OCC 273, 18 h; summary of the method: as §1
[3] = test system: Bacillus cereus; assay: Antibacterial activity against Bacillus cereus ATCC 14579 after 18 hrs; assay type: functional; details: ATCC 14579, 18 h; summary of the method: as §1
[4] = Antibacterial activity against Salmonella enterica subspecies enterica serotype Infantis OCC 2133 after 18 hrs; assay type: functional, Salmonella enterica subsp. enterica serovar Infantis; details: OCC 2133, 18 h; summary of the method: as §1
[5] = test system: Salmonella typhimurium; assay: Antibacterial activity against Salmonella enterica subspecies enterica serotype typhimurium ATCC 14028 after 18 hrs; assay type: functional, Salmonella enterica subsp. enterica serovar Typhimurium; details: ATCC 14028, 18 h; summary of the method: as §1
[6] = Antibacterial activity against Salmonella enterica subspecies enterica serotype Poona NCTC 4840 after 18 hrs; assay type: functional, Salmonella enterica subsp. enterica serovar Poona; details: NCTC 4840, 18 h; summary of the method: as §1
[7] = test system: Enterococcus faecalis; assay: Antibacterial activity against Enterococcus faecalis ATCC 29212 after 18 hrs; assay type: functional; details: ATCC 29212, 18 h; summary of the method: as §1
[8] = test system: Bacillus subtilis; assay: Antibacterial activity against Bacillus subtilis NCTC 10073 after 18 hrs; assay type: functional; details: NCTC 10073, 18 h; summary of the method: as §1
[9] = test system: Citrobacter freundii; assay: Antibacterial activity against Citrobacter freundii 8090 after 18 hrs; assay type: functional; details: Citrobacter freundii, 8090, 18 h; summary of the method: as §1
[10] = test system: Staphylococcus aureus; assay: Antibacterial activity against Staphylococcus aureus ATCC 9144 after 18 hrs; assay type: functional; details: ATCC 9144, 18 h; summary of the method: as §1
[11] = test system: Klebsiella aerogenes; assay: Antibacterial activity against Enterobacter aerogenes ATCC 13048 after 18 hrs; assay type: functional; details: ATCC 13048, 18 h; summary of the method: as §1
[12] = test system: Streptococcus pyogenes; assay: Antibacterial activity against Streptococcus pyogenes ATCC 19615 after 18 hrs; assay type: functional; details: ATCC 19615, 18 h
Summary of the method: (§2)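 Broth microdilution in Nutrient Broth No. 2. Ethanol stocks were diluted in broth to 0.01–128 µg/ml for triclosan and 0.25–256 µg/ml for glycosides. Overnight 37°C NB2 cultures were diluted 1 in 10^4 in saline and added to the wells. Plates were incubated at 37°C with OD read every 15 min after agitation. MIC was the lowest concentration giving no OD increase at 18 h.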

[13] = test system: Streptococcus viridans; assay: Antibacterial activity against Streptococcus viridans OCC 234 after 18 hrs; assay type: functional; details: OCC 234, 18 h; summary of the method: as §2
[14] = test system: Cronobacter sakazakii; assay: Antibacterial activity against Cronobacter sakazakii 29544 after 18 hrs; assay type: functional; details: Cronobacter sakazakii, 29544, 18 h; summary of the method: as §1
[15] = test system: Enterococcus faecium; assay: Antibacterial activity against Enterococcus faecium ATCC 19434 after 18 hrs; assay type: functional; details: ATCC 19434, 18 h; summary of the method: as §1
[16] = test system: Staphylococcus aureus; assay: Antibacterial activity against Staphylococcus aureus NCTC 13758 after 18 hrs; assay type: functional; details: NCTC 13758, 18 h; summary of the method: as §1
[17] = test system: Streptococcus pneumoniae; assay: Antibacterial activity against Streptococcus pneumoniae 6305 after 18 hrs; assay type: functional; details: Streptococcus pneumoniae, 6305, 18 h; summary of the method: as §2
[18] = test system: Serratia marcescens; assay: Antibacterial activity against Serratia marcescens OCC 217 after 18 hrs; assay type: functional; details: OCC 217, 18 h; summary of the method: as §1
[19] = test system: Klebsiella aerogenes; assay: Antibacterial activity against Klebsiella aerogenes NCTC 8167 after 18 hrs; assay type: functional; details: NCTC 8167, 18 h; summary of the method: as §1
[20] = test system: Staphylococcus aureus; assay: Antibacterial activity against Staphylococcus aureus OCC 106 after 18 hrs; assay type: functional; details: OCC 106, 18 h; summary of the method: as §1
[21] = test system: Staphylococcus aureus; assay: Antibacterial activity against Staphylococcus aureus OCC 104 after 18 hrs; assay type: functional; details: OCC 104, 18 h; summary of the method: as §1
[22] = test system: Escherichia coli; assay: Antibacterial activity against Escherichia coli ATCC 11775 after 18 hrs; assay type: functional; summary of the method: as §1
[23] = test system: Aeromonas hydrophila; assay: Antibacterial activity against Aeromonas hydrophila OCC 778 after 18 hrs; assay type: functional; details: OCC 778, 18 h; summary of the method: as §1
[24] = test system: Proteus vulgaris; assay: Antibacterial activity against Proteus vulgaris OCC 195 after 18 hrs; assay type: functional; details: OCC 195, 18 h; summary of the method: as §1
[25] = test system: Escherichia coli; assay: Antibacterial activity against Escherichia coli ATCC 8739 after 18 hrs; assay type: functional; details: ATCC 8739, 18 h; summary of the method: as §1
[26] = test system: Escherichia coli; assay: Antibacterial activity against Escherichia coli 700728 after 18 hrs; assay type: functional; details: Escherichia coli, 700728, 18 h; summary of the method: as §1
[27] = test system: Staphylococcus epidermidis; assay: Antibacterial activity against Staphylococcus epidermidis ATCC 14990 after 18 hrs; assay type: functional; details: ATCC 14990, 18 h; summary of the method: as §1
[28] = test system: Enterococcus faecalis; assay: Antibacterial activity against Enterococcus faecalis ATCC 33186 after 18 hrs; assay type: functional; details: ATCC 33186, 18 h; summary of the method: as §1
[29] = test system: Escherichia coli; assay: Antibacterial activity against Escherichia coli ATCC 25922 after 18 hrs; assay type: functional; details: ATCC 25922, 18 h; summary of the method: as §1

MIC [1]: 2 to 8 µg/mL (≈ 4.43 to 17.7 µM)
MIC [2]: 2 to 8 µg/mL (≈ 4.43 to 17.7 µM)
MIC [3]: 128 µg/mL (≈ 283 µM)
MIC [4]: 2 to 8 µg/mL (≈ 4.43 to 17.7 µM)
MIC [5]: 2 to 8 µg/mL (≈ 4.43 to 17.7 µM)
MIC [6]: 2 to 8 µg/mL (≈ 4.43 to 17.7 µM)
MIC [7]: 128 µg/mL (≈ 283 µM)
MIC [8]: 32 µg/mL (≈ 70.8 µM)
MIC [9]: 4 µg/mL (≈ 8.86 µM)
MIC [10]: 1 µg/mL (≈ 2.21 µM)
MIC [11]: 8 µg/mL (≈ 17.7 µM)
MIC [12]: 32 µg/mL (≈ 70.8 µM)
MIC [13]: 128 µg/mL (≈ 283 µM)
MIC [14]: 8 µg/mL (≈ 17.7 µM)
MIC [15]: 256 µg/mL (≈ 567 µM)
MIC [16]: 1 µg/mL (≈ 2.21 µM)
MIC [17]: 32 µg/mL (≈ 70.8 µM)
MIC [18]: > 256 µg/mL
MIC [19]: 2 µg/mL (≈ 4.43 µM)
MIC [20]: 1 µg/mL (≈ 2.21 µM)
MIC [21]: 1 µg/mL (≈ 2.21 µM)
MIC [22]: 2 to 8 µg/mL (≈ 4.43 to 17.7 µM)
MIC [23]: 256 µg/mL (≈ 567 µM)
MIC [24]: 4 µg/mL (≈ 8.86 µM)
MIC [25]: 2 to 8 µg/mL (≈ 4.43 to 17.7 µM)
MIC [26]: 2 to 8 µg/mL (≈ 4.43 to 17.7 µM)
MIC [27]: 1 µg/mL (≈ 2.21 µM)
MIC [28]: 128 µg/mL (≈ 283 µM)
MIC [29]: 2 to 8 µg/mL (≈ 4.43 to 17.7 µM)
Structure (SMILES): OC[C@H]1O[C@H](Oc2cc(Cl)ccc2Oc2ccc(Cl)cc2Cl)[C@H](O)[C@@H](O)[C@@H]1O
